Data on four compounds can be found in ChEMBL document CHEMBL4118197, “The discovery and preclinical evaluation of BMS-707035, a potent HIV-1 integrase strand transfer inhibitor” (Bioorg Med Chem Lett, 2018).

The nature of series [1]: Aqueous solubility of the compound. In kind it is physicochemical. Summed up: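 Aqueous solubility measured at pH 2.3, 6.1, 7.3 and 8.5, in µg/mL.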
The target in series [2] is Human immunodeficiency virus type 1 integrase (Human immunodeficiency virus 1, UniProt Q7ZJM1). Description: Inhibition of HIV1 integrase strand transfer activity.
Series [3] in a line: Clearance in Sprague-Dawley rat at 1 mg/kg, iv after 4 hrs. The series is classed as ADME, organism-based. The settings on record: in vivo. A digest of the protocol:
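Male Sprague-Dawley rats given 1 mpk IV in PEG400/ethanol (90:10); blood sampled at 5 and 30 min and 1, 2 and 4 h post-dose; clearance from plasma profile.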

Molecules are shown by their SMILES.

Chain of Human immunodeficiency virus type 1 integrase (Q7ZJM1 whole entry): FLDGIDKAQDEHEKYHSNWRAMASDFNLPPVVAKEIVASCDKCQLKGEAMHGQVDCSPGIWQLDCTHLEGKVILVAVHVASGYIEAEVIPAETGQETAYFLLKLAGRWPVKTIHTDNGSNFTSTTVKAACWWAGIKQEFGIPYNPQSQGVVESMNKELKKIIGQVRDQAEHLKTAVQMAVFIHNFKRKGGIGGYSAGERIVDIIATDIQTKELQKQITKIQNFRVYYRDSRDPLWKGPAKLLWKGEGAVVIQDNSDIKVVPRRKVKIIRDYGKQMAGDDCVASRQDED

In general, solubility refers to the concentration that dissolves in the medium under given conditions. Higher therefore signals much dissolved substance. A word on the IC50: it is the midpoint of a concentration-inhibition curve. For `CN(C)S(=O)(=O)c1cc(F)ccc1CNC(=O)c1nc2n(c(=O)c1O)CCCC21CCCC1`, the solubility in series [1] was at most 5 µg/mL. For the same compound, in series [2], the IC50 was 6 nM.

`O=C(NCc1ccc(F)cc1N1CCCCS1(=O)=O)c1nc2n(c(=O)c1O)CCCC21CCCC1` showed a solubility in series [1] of at most 5 µg/mL. The IC50 in series [2] was found to be 5 nM.

Usually clearance stands for the rate of elimination divided by the concentration. Higher therefore signals a high capacity for elimination. `Cc1cc(CNC(=O)c2nc3n(c(=O)c2O)CCCC32CCCC2)ccc1F`: the clearance in series [3] was 17 mL/min/kg. Further, in series [1], the solubility was at most 5 µg/mL. In addition, in series [2], the IC50 was determined as 2 nM.

In turn, `O=C(NCc1ccc(F)cc1)c1nc2n(c(=O)c1O)CCCC21CCCC1` returned a clearance in series [3] of 18 mL/min/kg. The compound also came in with a solubility in series [1] of at most 5 µg/mL. The compound also showed a concentration for half-maximal inhibition (IC50) in series [2] of 3 nM.
